This note sets out measurements from ChEMBL document CHEMBL1156992, “Identification and hit-to-lead exploration of a novel series of histamine H4 receptor inverse agonists” (Bioorg Med Chem Lett, 2010).

Data set [1] can be described thus: Metabolic stability in rat microsomes assessed as drug remaining after 10 mins. The format is ADME, Microsome. To be noted: for remaining at 10 min: read-out: Stability. The method in brief: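 Compound incubated with rat liver microsomes. Parent remaining measured after 10 min, expressed as percent.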
In data set [2] the target is T1, Histamine H4 receptor (Homo sapiens, UniProt Q9H3N8). Nature of the data set: Displacement of [3H]histamine dihydrochloride from human histamine H4 receptor after 2.5 hrs by scintillation proximity assay. The method in brief:
(§1)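 Human H4 receptor-expressing membranes (25 µg) incubated with 20 nM [³H]-histamine dihydrochloride and SPA beads. Buffer: 50 mM Tris pH 7.5, 5 mM EDTA, 0.5% BSA, 1% DMSO. Incubation 2.5 h at room temperature. Non-specific binding taken with excess histamine. Scintillation counting. IC50 from a 6-point semi-log dose-response, duplicate wells.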
For orientation: Loss of bound radioactivity is the signal in a displacement assay; it reports binding, not function.

Data set [3] in a line: Volume of distribution in dog. The format is ADME, organism-based, Canis lupus familiaris. The conditions noted are these: in vivo.
Data set [4] can be described thus: Volume of distribution in Cynomolgus monkey. Type of data set: ADME, organism-based, Macaca fascicularis. To be noted: in vivo.
The target in data set [5] is T2, CYP1A2 (Homo sapiens, UniProt P05177).
T2 sequence (P05177 whole entry): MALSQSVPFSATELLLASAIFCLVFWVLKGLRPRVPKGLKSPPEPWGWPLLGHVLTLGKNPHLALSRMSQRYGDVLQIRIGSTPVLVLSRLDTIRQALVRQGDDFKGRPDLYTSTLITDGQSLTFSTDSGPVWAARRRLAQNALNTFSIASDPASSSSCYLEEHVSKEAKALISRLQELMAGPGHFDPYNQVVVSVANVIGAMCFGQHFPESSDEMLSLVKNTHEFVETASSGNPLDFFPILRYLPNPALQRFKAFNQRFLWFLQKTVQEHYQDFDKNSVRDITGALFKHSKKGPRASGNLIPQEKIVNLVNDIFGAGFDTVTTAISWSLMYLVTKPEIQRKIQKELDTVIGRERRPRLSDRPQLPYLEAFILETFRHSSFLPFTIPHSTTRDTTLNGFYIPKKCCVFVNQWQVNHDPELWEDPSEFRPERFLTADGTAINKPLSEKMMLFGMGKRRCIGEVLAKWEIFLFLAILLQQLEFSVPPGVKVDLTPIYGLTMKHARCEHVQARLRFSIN
Nature of the data set: Inhibition of CYP1A2 at 1 uM. The format is ADME. The method in brief: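 CYP1A2 inhibition tested at 1 µM. Percent inhibition reported.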

Data set [6] in a line: Clearance in rat at 5 mg/kg, po. The format is ADME, organism-based. On the set-up: dose 5 mg/kg, route oral. The conditions noted are these: in vivo. The method in brief:
(§2)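 Rat pharmacokinetic study with oral dosing at 5 mg/kg.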

Data set [7] deals with Rattus norvegicus. Put plainly: Volume of distribution in rat at 5 mg/kg, po. The format is ADME, organism-based. More on the design: dose 5 mg/kg, route oral. To be noted: in vivo. In outline: as §2
Data set [8] addresses Histamine H1 receptor (Homo sapiens, UniProt P35367). Put plainly: Binding affinity to histamine H1 receptor.
Data set [9] has as its target T1, Histamine H4 receptor. Put plainly: Inverse agonist activity at human histamine H4 receptor assessed as inhibition of [35S]GTPgammaS binding after 15 mins by scintillation proximity assay. The format is functional. (Binding of GTPγS marks nucleotide exchange on a G protein.)
A short description of data set [10]: Oral bioavailability in rat at 5 mg/kg. Type of data set: ADME, organism-based. The conditions noted are these: in vivo. In outline: as §2
Data set [11] in a line: Oral bioavailability in Cynomolgus monkey. To be noted: in vivo. The format is ADME, organism-based, Macaca fascicularis.
Data set [12] can be described thus: Clearance in dog. Type of data set: ADME, organism-based, Canis lupus familiaris. The conditions noted are these: in vivo.
Data set [13] deals with Histamine H3 receptor (Homo sapiens, UniProt Q9Y5N1). Nature of the data set: Binding affinity to histamine H3 receptor.
Chain of Histamine H3 receptor (Q9Y5N1 whole entry): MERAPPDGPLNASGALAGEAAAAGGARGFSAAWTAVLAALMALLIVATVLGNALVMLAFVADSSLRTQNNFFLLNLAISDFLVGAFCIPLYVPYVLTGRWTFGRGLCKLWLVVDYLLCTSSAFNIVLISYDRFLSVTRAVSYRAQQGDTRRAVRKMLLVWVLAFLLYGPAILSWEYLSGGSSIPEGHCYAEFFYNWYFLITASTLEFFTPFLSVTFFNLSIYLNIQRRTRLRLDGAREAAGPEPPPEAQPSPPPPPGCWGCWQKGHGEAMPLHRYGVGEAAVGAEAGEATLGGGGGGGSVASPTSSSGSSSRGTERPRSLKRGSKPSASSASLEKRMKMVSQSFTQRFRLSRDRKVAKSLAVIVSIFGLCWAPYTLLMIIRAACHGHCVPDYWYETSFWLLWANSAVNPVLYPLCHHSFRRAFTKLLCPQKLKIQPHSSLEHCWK
The target in data set [14] is Histamine H2 receptor (Homo sapiens, UniProt P25021). Nature of the data set: Binding affinity to histamine H2 receptor.
Chain of Histamine H2 receptor (P25021 whole entry): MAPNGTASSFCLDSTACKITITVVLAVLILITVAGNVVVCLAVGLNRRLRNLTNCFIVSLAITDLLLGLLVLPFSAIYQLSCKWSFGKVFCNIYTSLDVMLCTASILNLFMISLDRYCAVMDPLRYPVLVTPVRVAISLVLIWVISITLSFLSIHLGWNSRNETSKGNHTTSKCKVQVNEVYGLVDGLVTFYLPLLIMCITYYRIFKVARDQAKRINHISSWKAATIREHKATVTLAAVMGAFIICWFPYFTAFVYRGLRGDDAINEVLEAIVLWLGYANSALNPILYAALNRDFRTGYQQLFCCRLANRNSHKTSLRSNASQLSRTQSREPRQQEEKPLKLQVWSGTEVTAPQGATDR
Data set [15] is described as follows: Clearance in Cynomolgus monkey. The format is ADME, organism-based, Macaca fascicularis. To be noted: in vivo.
A short description of data set [16]: Oral bioavailability in dog. Type of data set: ADME, organism-based, Canis lupus familiaris. To be noted: in vivo.
Data set [17] is described as follows: Half life in rat microsomes. Type of data set: ADME, Microsome.
The target in data set [18] is T1, Histamine H4 receptor. Put plainly: Inverse agonist activity at human histamine H4 receptor assessed as inhibition of [35S]GTPgammaS binding after 15 mins by scintillation proximity assay relative to control. On the set-up: concentration or dose not given beside the values. Type of data set: functional.
The target in data set [19] is T1, Histamine H4 receptor. Put plainly: Displacement of [3H]histamine human recombinant histamine H4 receptor. In outline:
as §1

Each structure is given as a SMILES string.

Broadly, the IC50 is the concentration that inhibits the measured activity by half. The term inhibition denotes the drop in the measured response relative to a control, in per cent. As a reminder, the CL/F is the apparent clearance, not corrected for the fraction that reaches the circulation. One may read the bioavailability as the share of a dose that reaches the circulation, judged against a reference dose that is usually intravenous. As a reminder, the clearance is a measure of how efficiently the substance is removed, as volume per time. By half-life is commonly meant how long it takes for the measured level to halve.

T1 sequence (Q9H3N8 whole entry): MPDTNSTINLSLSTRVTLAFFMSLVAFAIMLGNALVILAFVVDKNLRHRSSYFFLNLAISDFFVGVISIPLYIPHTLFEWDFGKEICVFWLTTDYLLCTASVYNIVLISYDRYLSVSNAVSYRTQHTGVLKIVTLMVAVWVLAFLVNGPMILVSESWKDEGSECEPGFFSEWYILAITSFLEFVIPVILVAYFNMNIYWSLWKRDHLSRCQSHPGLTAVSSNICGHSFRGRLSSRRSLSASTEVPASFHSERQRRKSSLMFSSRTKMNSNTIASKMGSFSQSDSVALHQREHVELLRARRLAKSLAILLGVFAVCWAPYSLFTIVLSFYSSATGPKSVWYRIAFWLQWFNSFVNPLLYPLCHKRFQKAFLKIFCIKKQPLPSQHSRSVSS
Chain of Histamine H1 receptor (P35367 whole entry): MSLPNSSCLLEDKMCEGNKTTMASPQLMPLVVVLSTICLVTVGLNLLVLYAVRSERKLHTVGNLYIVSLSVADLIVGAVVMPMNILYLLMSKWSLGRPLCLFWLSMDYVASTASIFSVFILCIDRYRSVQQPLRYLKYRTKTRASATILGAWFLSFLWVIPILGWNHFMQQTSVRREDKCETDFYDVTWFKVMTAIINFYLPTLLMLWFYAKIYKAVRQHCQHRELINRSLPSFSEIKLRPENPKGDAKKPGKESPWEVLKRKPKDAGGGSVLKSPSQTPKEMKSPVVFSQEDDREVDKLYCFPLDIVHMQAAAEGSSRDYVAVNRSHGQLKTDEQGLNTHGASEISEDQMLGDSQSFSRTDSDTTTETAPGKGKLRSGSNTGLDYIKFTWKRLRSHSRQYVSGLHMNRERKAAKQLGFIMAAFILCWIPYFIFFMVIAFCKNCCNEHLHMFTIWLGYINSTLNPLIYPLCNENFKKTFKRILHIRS

As to `CN[C@@H]1CCN(c2ncnc3c2oc2ccc(C(F)(F)F)cc23)C1`, the remaining at 10 min in data set [1] worked out at 59%. Also, in data set [2], the IC50 was 0.03 µM.

On to `CNC1CCN(c2ncnc3c2oc2ccc(Cl)cc23)C1` (stereo not drawn), for which the remaining at 10 min in [1] was 80%. The compound further returned an IC50 in [2] of 0.095 µM.

`CNC1CCN(c2ncnc3c2oc2ccc(C#N)cc23)C1` (stereo not drawn): the remaining at 10 min in data set [1] is 95%. In data set [2], this compound gave an IC50 of 6.2 µM.

Take `CNC(=O)c1ccc2oc3c(N4CCC(NC)C4)ncnc3c2c1` (stereo not drawn): the IC50 in [2] is over 30 µM.

Regarding `CN1CC2CCC1CN2c1ncnc2c1oc1ccc(Cl)cc12` (stereo not drawn), the remaining at 10 min in [1] is 66%. Moreover, the IC50 in [2] worked out at 0.169 µM.

`CC1CN(c2ncnc3c2oc2ccc(Cl)cc23)CC(C)N1C` (stereo not drawn) yielded an IC50 in [2] of 10 µM.

As to `CN[C@@H]1CCN(c2nc(N)nc3c2oc2ccc(Cl)cc23)C1`, the Vd in [3] came out at 26 L/kg; in data set [4], 25 L/kg; in [7], 71 L/kg. Moreover, in data set [5], the inhibition at 1 µM was determined as 45%. The CL/F in data set [6] came to 7.02 L/h/kg. For the same compound, the IC50 in [8] was over 30 µM; in [9], 0.003 µM; in data set [2] it was 0.001 µM; in data set [13], 5.8 µM; in [14], over 30 µM. Besides, in [1], the remaining at 10 min was 62%. The bioavailability was 5% in [10], 99% in [11] and 36% in data set [16]. Besides, the results for the clearance in data set [12] and in data set [15] were 3.12 L/h/kg and 3.72 L/h/kg, respectively. This compound had a half-life in data set [17] of 13 min. For the same compound, the inhibition in data set [18] is 138%.

For the compound `CN1CCN(c2nc(C(F)(F)F)nc3c2oc2ccc(Cl)cc23)CC1`, the remaining at 10 min in data set [1] amounted to 7%. In addition, the values for the IC50 in data set [9] and in data set [2] were 0.039 µM and 0.083 µM, respectively. Besides, the inhibition in [18] is 100%.

On to `CN(C)C1CCN(c2ncnc3c2oc2ccc(Cl)cc23)C1` (stereo not drawn), for which the remaining at 10 min in data set [1] is 18%. The compound further yielded an IC50 in data set [2] of 21 µM.

For the compound `CNC1CCN(c2nc(C)nc3c2oc2ccc(Cl)cc23)C1` (stereo not drawn), in [1], the remaining at 10 min stood at 95%. Moreover, the IC50 in [2] is 1.6 µM.

Consider `CN1C2CCC1CN(c1ncnc3c1oc1ccc(Cl)cc13)C2`, for which the remaining at 10 min in data set [1] amounted to 62%. For the same compound, the IC50 in [2] was 0.44 µM.

For the compound `CN[C@@H]1CCN(c2ncnc3c2oc2ccc(C)cc23)C1`, in data set [1], the remaining at 10 min came out at 74%. The IC50 in data set [2] turned out to be 0.086 µM.

With `CNC1CCN(c2ncnc3c2oc2ccc(Cl)cc23)CC1`, the IC50 in data set [2] is over 10 µM.

The compound `CCNC1CCN(c2ncnc3c2oc2ccc(Cl)cc23)C1` (stereo not drawn) registered an IC50 in data set [2] of over 10 µM.

For the compound `CN[C@@H]1CCN(c2ncnc3c2oc2ccc(Cl)cc23)C1`, in data set [1] (10 min), the Stability is listed as 92%. For the same compound, the IC50 in [9] worked out at 0.041 µM; in data set [2], 0.033 µM. Besides, the t1/2 in [17] was determined as 19 min.

Take `CN1CCN(c2nc(C(=O)O)nc3c2oc2ccc(Cl)cc23)CC1`: in data set [1], the remaining at 10 min was found to be 106%. Moreover, in [2], the IC50 is over 10 µM.

For `COc1nc(N2CCN(C)CC2)c2oc3ccc(Cl)cc3c2n1`, the remaining at 10 min in [1] worked out at 13%. The same compound came in with an IC50 in [2] of 0.09 µM.

In the case of `CNC1CCN(c2ncnc3c2oc2ccc(-c4ccccc4)cc23)C1` (stereo not drawn), the remaining at 10 min in data set [1] turned out to be 97%. This compound also returned an IC50 in data set [2] of over 10 µM.

Consider `CN[C@H]1CCN(c2ncnc3c2oc2ccc(Cl)cc23)C1`, for which the remaining at 10 min in data set [1] was determined as 103%. Further, the IC50 in data set [9] was 0.292 µM; in [2], 0.285 µM. The half-life in [17] amounted to 73 min. Also, the inhibition in data set [18] came to 122%.

In the case of `Clc1ccc2oc3c(N4CCN5CCCC5C4)ncnc3c2c1` (stereo not drawn), in [1], the remaining at 10 min is 0%. The IC50 in data set [2] worked out at 0.236 µM.

For the compound `CN1C[C@@H]2C[C@H]1CN2c1ncnc2c1oc1ccc(Cl)cc12`, in [1], the remaining at 10 min stood at 75%. Also, the results for the IC50 in data set [9] and in [2] were 0.07 µM and 0.111 µM, respectively. For the same compound, in data set [18], the inhibition came out at 105%.

For the compound `NC1CCN(c2ncnc3c2oc2ccc(Cl)cc23)C1` (stereo not drawn), the remaining at 10 min in data set [1] was 107%. In [2], this compound registered an IC50 of 0.126 µM.

`CN[C@@H]1CCN(c2nc(C(F)(F)F)nc3c2oc2ccc(Cl)cc23)C1`: the IC50 in data set [2] is 14.2 µM.

As for `CN1CCN(c2nc(C3CC3)nc3c2oc2ccc(Cl)cc23)CC1`, the remaining at 10 min in data set [1] was determined as 8%. For the same compound, in [2], the IC50 came to 0.31 µM.

Take `CC1CN(c2ncnc3c2oc2ccc(Cl)cc23)CCN1C` (stereo not drawn): the remaining at 10 min in [1] is 1%. In addition, the IC50 in data set [2] came to 1.9 µM.

For the compound `CNC1CN(c2ncnc3c2oc2ccc(Cl)cc23)C1`, the remaining at 10 min in [1] turned out to be 89%. Also, the IC50 worked out at 0.076 µM in data set [9] and 0.087 µM in data set [2]. Besides, the inhibition in data set [18] is 149%.

Compound `Clc1ccc2oc3c(N4CC5CCCNC5C4)ncnc3c2c1` (stereo not drawn) came in with an IC50 in data set [2] of 1.4 µM.

As to `CNC1(C)CCN(c2ncnc3c2oc2ccc(Cl)cc23)C1` (stereo not drawn), in data set [2], the IC50 worked out at 1.4 µM.

`CN1CCN(c2nc(O)nc3c2oc2ccc(Cl)cc23)CC1`: the remaining at 10 min in data set [1] amounted to 83%. In [2], the IC50 is 1 µM.

As for `Cc1nc(N2CCN(C)CC2)c2oc3ccc(Cl)cc3c2n1`, the remaining at 10 min in [1] stood at 0%. Moreover, in data set [2], the IC50 was found to be 0.037 µM.

For `CN1CCN(c2ncnc3c2oc2ccc(Cl)cc23)CC1`, the IC50 in data set [19] and in data set [2] was 0.019 µM in each case. Moreover, in [1], the remaining at 10 min was 1%.

The compound `CNC1CCCN(c2ncnc3c2oc2ccc(Cl)cc23)C1` (stereo not drawn) returned an IC50 in data set [2] of over 10 µM.

On to `CN1CCN(c2nc(-c3ccccc3)nc3c2oc2ccc(Cl)cc23)CC1`, for which the remaining at 10 min in data set [1] came out at 40%. For the same compound, the IC50 in data set [2] is over 30 µM.

Consider `CNC1CCN(c2ncnc3c2oc2ccc(C(=O)O)cc23)C1` (stereo not drawn), for which the remaining at 10 min in data set [1] is 80%. Moreover, in data set [2], the IC50 was over 30 µM.

Regarding `CN[C@H]1CCN(c2nc(N)nc3c2oc2ccc(Cl)cc23)C1`, in data set [1], the remaining at 10 min stood at 68%. Also, the concentration for half-maximal inhibition (IC50) in data set [9] turned out to be 0.004 µM; in data set [2], 0.013 µM. This compound yielded a half-life in data set [17] of 21 min.

Compound `CN[C@@H]1CCN(c2ncnc3c2oc2cc(Cl)ccc23)C1` returned an IC50 in [2] of 0.171 µM.
